# Assay results taken from ChEMBL document CHEMBL5058577, “EUbOPEN Chemogenomics Library 2 (Multiplex)” (2022).
# System: U2OS
# Experiment: Multiplex assay against U2OS
# Format: toxicity, cell-based
# Conditions: human
# Procedure, shortened: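 Tubulin, mitochondrial-mass and membrane-permeability phenotypes are per cents of healthy-nucleus cells. Cells were gated by CellPathfinder machine learning into Hoechst high-intensity objects or normal cells, normal cells into healthy, pyknosed or fragmented nuclei, and pyknosed cells into mitotic or apoptotic. Before that, live cells stained at seeding with Hoechst33342, BioTracker Green Microtubule Cytoskeleton Dye, MitoTracker Red and Annexin V Alexa Fluor 680 were imaged on a CQ1 microscope at 37°C and 5% CO2 after compound addition.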
# [1] = 12 h, 1 µM, compound concentration 1 uM, replicate 1
# [2] = 12 h, 1 µM, compound concentration 1 uM, replicate 2
# [3] = 12 h, 10 µM, compound concentration 10 uM, replicate 1
# [4] = 12 h, 10 µM, compound concentration 10 uM, replicate 2
# [5] = 24 h, 1 µM, compound concentration 1 uM, replicate 1
# [6] = 24 h, 1 µM, compound concentration 1 uM, replicate 2
# [7] = 24 h, 10 µM, compound concentration 10 uM, replicate 1
# [8] = 24 h, 10 µM, compound concentration 10 uM, replicate 2
# [9] = 48 h, 1 µM, compound concentration 1 uM, replicate 1
# [10] = 48 h, 1 µM, compound concentration 1 uM, replicate 2
# [11] = 48 h, 10 µM, compound concentration 10 uM, replicate 1
# [12] = 48 h, 10 µM, compound concentration 10 uM, replicate 2
smiles,measurement,setting,value
OCCCNc1cc(-c2ccnc(Nc3cccc(Cl)c3)n2)ccn1,Population Apoptotic (%),[1],88%
same,Population Fragmented Nuclei (%),[1],38%
same,Population Healthy Nuclei (%),[1],52%
same,Population Hoechst High Intensity Objects (%),[1],3%
same,Population Membrane Permeable-Phenotype (%),[1],8%
same,Population Mitochondria Different-Phenotype (%),[1],4%
same,Population Mitotic Cells (%),[1],11%
same,Population Normal (%),[1],97%
same,Population Pyknosed Nuclei (%),[1],9%
same,Population Tubulin-Different-Phenotype (%),[1],4%
same,Total Cell Count,[1],200
same,Population Apoptotic (%),[2],80%
same,Population Fragmented Nuclei (%),[2],27%
same,Population Healthy Nuclei (%),[2],51%
same,Population Hoechst High Intensity Objects (%),[2],5%
same,Population Membrane Permeable-Phenotype (%),[2],10%
same,Population Mitochondria Different-Phenotype (%),[2],18%
same,Population Mitotic Cells (%),[2],20%
same,Population Normal (%),[2],94%
same,Population Pyknosed Nuclei (%),[2],20%
same,Population Tubulin-Different-Phenotype (%),[2],5%
same,Total Cell Count,[2],76
same,Population Apoptotic (%),[3],85%
same,Population Fragmented Nuclei (%),[3],37%
same,Population Healthy Nuclei (%),[3],56%
same,Population Hoechst High Intensity Objects (%),[3],4%
same,Population Membrane Permeable-Phenotype (%),[3],46%
same,Population Mitochondria Different-Phenotype (%),[3],36%
same,Population Mitotic Cells (%),[3],14%
same,Population Normal (%),[3],95%
same,Population Pyknosed Nuclei (%),[3],6%
same,Population Tubulin-Different-Phenotype (%),[3],46%
same,Total Cell Count,[3],237
same,Population Apoptotic (%),[4],91%
same,Population Fragmented Nuclei (%),[4],24%
same,Population Healthy Nuclei (%),[4],64%
same,Population Hoechst High Intensity Objects (%),[4],10%
same,Population Membrane Permeable-Phenotype (%),[4],47%
same,Population Mitochondria Different-Phenotype (%),[4],51%
same,Population Mitotic Cells (%),[4],8%
same,Population Normal (%),[4],89%
same,Population Pyknosed Nuclei (%),[4],11%
same,Population Tubulin-Different-Phenotype (%),[4],61%
same,Total Cell Count,[4],118
same,Population Apoptotic (%),[5],96%
same,Population Fragmented Nuclei (%),[5],43%
same,Population Healthy Nuclei (%),[5],43%
same,Population Hoechst High Intensity Objects (%),[5],7%
same,Population Membrane Permeable-Phenotype (%),[5],10%
same,Population Mitochondria Different-Phenotype (%),[5],10%
same,Population Mitotic Cells (%),[5],4%
same,Population Normal (%),[5],92%
same,Population Pyknosed Nuclei (%),[5],13%
same,Population Tubulin-Different-Phenotype (%),[5],6%
same,Total Cell Count,[5],200
same,Population Apoptotic (%),[6],94%
same,Population Fragmented Nuclei (%),[6],40%
same,Population Healthy Nuclei (%),[6],33%
same,Population Membrane Permeable-Phenotype (%),[6],16%
same,Population Mitochondria Different-Phenotype (%),[6],25%
same,Population Mitotic Cells (%),[6],5%
same,Population Pyknosed Nuclei (%),[6],25%
same,Population Tubulin-Different-Phenotype (%),[6],16%
same,Total Cell Count,[6],77
same,Population Apoptotic (%),[7],88%
same,Population Fragmented Nuclei (%),[7],37%
same,Population Healthy Nuclei (%),[7],50%
same,Population Hoechst High Intensity Objects (%),[7],11%
same,Population Membrane Permeable-Phenotype (%),[7],34%
same,Population Mitochondria Different-Phenotype (%),[7],40%
same,Population Mitotic Cells (%),[7],12%
same,Population Normal (%),[7],88%
same,Population Pyknosed Nuclei (%),[7],12%
same,Population Tubulin-Different-Phenotype (%),[7],37%
same,Total Cell Count,[7],229
same,Population Apoptotic (%),[8],95%
same,Population Fragmented Nuclei (%),[8],30%
same,Population Healthy Nuclei (%),[8],49%
same,Population Hoechst High Intensity Objects (%),[8],12%
same,Population Membrane Permeable-Phenotype (%),[8],43%
same,Population Mitochondria Different-Phenotype (%),[8],54%
same,Population Mitotic Cells (%),[8],4%
same,Population Normal (%),[8],87%
same,Population Pyknosed Nuclei (%),[8],20%
same,Population Tubulin-Different-Phenotype (%),[8],61%
same,Total Cell Count,[8],128
same,Population Apoptotic (%),[9],95%
same,Population Fragmented Nuclei (%),[9],56%
same,Population Healthy Nuclei (%),[9],22%
same,Population Hoechst High Intensity Objects (%),[9],16%
same,Population Membrane Permeable-Phenotype (%),[9],30%
same,Population Mitochondria Different-Phenotype (%),[9],14%
same,Population Mitotic Cells (%),[9],4%
same,Population Normal (%),[9],83%
same,Population Pyknosed Nuclei (%),[9],21%
same,Population Tubulin-Different-Phenotype (%),[9],26%
same,Total Cell Count,[9],227
same,Population Apoptotic (%),[10],100%
same,Population Fragmented Nuclei (%),[10],59%
same,Population Healthy Nuclei (%),[10],11%
same,Population Hoechst High Intensity Objects (%),[10],12%
same,Population Mitochondria Different-Phenotype (%),[10],20%
same,Population Mitotic Cells (%),[10],0%
same,Population Normal (%),[10],87%
same,Population Pyknosed Nuclei (%),[10],28%
same,Population Tubulin-Different-Phenotype (%),[10],10%
same,Total Cell Count,[10],99
same,Population Apoptotic (%),[11],94%
same,Population Fragmented Nuclei (%),[11],47%
same,Population Healthy Nuclei (%),[11],31%
same,Population Hoechst High Intensity Objects (%),[11],21%
same,Population Membrane Permeable-Phenotype (%),[11],43%
same,Population Mitochondria Different-Phenotype (%),[11],45%
same,Population Mitotic Cells (%),[11],5%
same,Population Normal (%),[11],78%
same,Population Pyknosed Nuclei (%),[11],21%
same,Population Tubulin-Different-Phenotype (%),[11],45%
same,Total Cell Count,[11],223
same,Population Apoptotic (%),[12],96%
same,Population Fragmented Nuclei (%),[12],50%
same,Population Healthy Nuclei (%),[12],25%
same,Population Hoechst High Intensity Objects (%),[12],23%
same,Population Membrane Permeable-Phenotype (%),[12],65%
same,Population Mitochondria Different-Phenotype (%),[12],34%
same,Population Mitotic Cells (%),[12],4%
same,Population Normal (%),[12],76%
same,Population Pyknosed Nuclei (%),[12],24%
same,Population Tubulin-Different-Phenotype (%),[12],65%
same,Total Cell Count,[12],134
